The list is not random: actives were taken first. Their share in the collection is about 2.9%.
NRP1-CendR mod: alters CendR peptide binding to human NRP-1; FAM-RPARPAR peptide binding to NRP-1, fluorescence polarization; actives 0.85% (n = 360,000); inhibition, % at 25 µM; O14786;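 active = inhibition or corrected inhibition above about 18%, plus a signal ratio from 0.5 to 1.5, limit read from the data, passing the limit was not always enough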
CRFR2-BP antag: CRF-BP/CRF-R2 complex antagonism; HEK293 CRF-R2/CRF-BP, CRF-induced calcium fluorescence; inhibition, % at 11.8 µM; actives 0.59% (n = 350,000); AID 588475;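 active = inhibition of the ligand-induced calcium signal above about 50% at the single tested concentration, limit read from the data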
CRFR2-BP ag: agonists of human CRF-binding protein/CRF-R2 receptor complex. HEK293 CRF-R2/CRF-BP, calcium dye fluorescence (FLIPR); percent of saturating CRF peptide response. activation, % at 13.2 µM. actives 0.46% (n = 350,000);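 active = activation of at least 50%, plus an integration ratio under a set limit after plate pattern correction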;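 note: plate controls were neutral control wells without compound for no effect and CRF at EC100 for full effect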
Tn6 DDE FP: disrupts Tn6 cyclic peptide binding to fibrin D-Dimer-E complex; AID 720509; inhibition, % at 8.3 µM; Fibrin DD(E) TRITC-Tn6 fluorescence polarization displacement; P02675; actives 0.21% (n = 370,000);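 active = inhibition above a per-campaign cutoff: mean of compounds within control limits plus 3 SD, cut at about 15% in these data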;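 note: 0% = median of all compound wells on the plate and 100% = blocking peptide control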
Target sequence (P02675 whole entry, looked up): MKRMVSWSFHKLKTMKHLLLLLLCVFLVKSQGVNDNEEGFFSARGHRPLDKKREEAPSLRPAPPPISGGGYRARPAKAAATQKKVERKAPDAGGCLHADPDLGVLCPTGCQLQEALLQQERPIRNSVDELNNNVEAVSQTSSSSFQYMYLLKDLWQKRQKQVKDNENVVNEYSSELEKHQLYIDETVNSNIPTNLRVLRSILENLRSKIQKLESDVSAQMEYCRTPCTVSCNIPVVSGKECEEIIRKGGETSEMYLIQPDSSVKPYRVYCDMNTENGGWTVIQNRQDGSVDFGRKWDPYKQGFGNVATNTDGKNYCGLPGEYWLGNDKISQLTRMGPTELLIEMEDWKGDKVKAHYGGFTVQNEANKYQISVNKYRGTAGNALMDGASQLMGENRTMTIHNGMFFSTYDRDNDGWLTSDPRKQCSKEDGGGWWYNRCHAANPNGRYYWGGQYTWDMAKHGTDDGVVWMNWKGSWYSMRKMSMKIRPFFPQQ
proKLK7 act: proKLK7 (human) activation, primary screen; purified proKLK7, EDANS-DABCYL substrate fluorescence; 100% is mature enzyme control, 0% vehicle; actives 0.9% (n = 370,000); AID 652039; activation, % at 7 µM;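 active = activation above the mean of all tested compounds plus 3 SD, computed per campaign excluding outliers beyond control limits, cut at about 13% in these data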
Tn7 DDE FP: inhibitors of Tn7 peptide binding to human fibrin DD(E) | P02675 | FP displacement of FITC-Tn7 peptide from fibrin DD(E); 0% = median of compound wells per plate | inhibition, % at 8.3 µM | actives 0.13% (n = 370,000) | AID 720508;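 active = inhibition above the mean of compounds falling within the control limits plus 3 SD of them, cut at about 14% in these data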;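 note: 0% = plate median of compound wells and 100% = 10 µM Aha-Tn7 peptide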
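Assay system: Human clot-derived fibrin DD(E) complex | Buffer or medium: Tris/NaCl/CaCl2 buffer, pH 7.8 | Repeats: One replicate per compound | Benchmarks: Aha-Tn7 high control | Measure: % inhibition scaled between sample-field median and high-control FP | Schedule: 10 min plus 3 h, room temperature | Signal: Fluorescence polarization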
DDE Tn6 FP ctr: counter-screen for inhibitors of Tn6 peptide binding to fibrin DD(E); shares compounds with Tn6 DDE FP; TRITC-Tn6 fluorescence polarization displacement; 0% = median of compound wells, not DMSO; inhibition, % at 8.3 µM; actives 2% (n = 680);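 active = inhibition above the mean of test compounds lying between the control limits plus 3 SD of those, cut at about 14% in these data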;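 note: 0% = median of compound wells and 100% = wells with Aha-Tn7 blocking peptide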
Tn6 DDE conf: DD(E)-Tn6 binding inhibition, FP confirmation | FP displacement of TRITC-Tn6 peptide from DD(E); 0% = per-plate median of test wells | actives 10% (n = 680) | inhibition, % at 8.3 µM | AID 720631 | shares compounds with Tn6 DDE FP;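 active = inhibition above the mean of compounds lying within the control limits plus 3 SD, cut at about 16% in these data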;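 note: 100% = high control wells holding a competing inhibitor peptide at 10 µM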
* hit, by the source's call; . = not tested or not shown.

SMILES	NRP1-CendR mod	CRFR2-BP antag	CRFR2-BP ag	Tn6 DDE FP	proKLK7 act	Tn7 DDE FP	DDE Tn6 FP ctr	Tn6 DDE conf
Cn1c(=O)c2[nH]c(SCCN3CCOCC3)nc2n(C)c1=S	4	-2	0	5	0	-1	.	.
O=c1[nH]nc(SCc2ccccc2Cl)n1-c1ccc2c(c1)OCCO2	-2	-5	-2	16*	0	3	-6	-7
O=C1C=CC(=O)c2c(O)c(N3CCN(CCO)CC3)c(Cl)c(O)c21	55*	11	4	40*	0	-6	-4	9
O=C(Nc1nc2c(Br)cccc2s1)c1ccc2c(c1)OCCO2	.	.	.	38*	.	-3	3	-9
CCN(CC)c1cccc(OCC(=O)N(C)CCC#N)c1	-81	-13	2	88*	0	6	9	10
COC(=O)[C@H](CC(C)C)N(Cc1cn(Cc2ccc(C)cc2)nn1)S(=O)(=O)c1ccc(F)cc1Br	.	.	.	-5	0	1	.	.
C#CCNC(=O)C[C@H]1C(=O)N(CCc2ccc(Cl)cc2)C2=CCCC[C@@]21C(=O)OCC	.	.	.	8	0	7	.	.
CCCCC(=Nc1ccc(N)cc1)C1=C(O)C(C(=O)OC)C(C)(C)CC1=O (stereo not drawn)	3	-27	7	121*	4	4	-4	9
Cc1cccc(NC(=O)CN2C(=O)S/C(=C\c3ccc(O)c([N+](=O)[O-])c3)C2=O)c1	-1	20	-1	-4	0	4	.	.
CCNc1sc(C(=O)c2cccs2)c(N)c1C#N	1	-15	1	3	0	5	.	.
CCOC(=O)c1ccc(-c2ccc(/C=C(\C#N)C(=O)NCC3CCCO3)o2)cc1 (stereo not drawn)	-45	-8	2	18*	0	6	-5	-9
Fc1ccccc1-c1nnc2c3ccccc3nc(N3CCOCC3)n12	-2	9	-1	15*	0	3	-2	-1
O=C1CC(N2CCN(Cc3ccccc3)CC2)C(=O)N1c1ccc2c(c1)OCCO2 (stereo not drawn)	1	0	8	-1	0	2	.	.
O=C(NCc1ccccc1Cl)C1CCCN(c2nc3ccccc3o2)C1 (stereo not drawn)	.	.	.	-5	0	1	.	.
CCCCn1c2nc3ccccc3nc2c2c(=O)n(CCC)cnc21	-13	0	2	-3	0	-1	.	.
Cc1ccc(-n2c(SCC(=O)Nc3ccccc3-c3ccccc3)nnc2-c2ccco2)cc1	.	.	.	1	1	6	.	.
Cc1ccc(C2CC(=O)Oc3cc(O)ccc32)cc1 (stereo not drawn)	-28	-3	-1	34*	0	7	-4	8
COc1cccc(NC(=O)c2ccccc2N2C(=O)C3C4C=CC(C4)C3C2=O)c1 (stereo not drawn)	-4	-2	-1	16*	0	2	-2	-4
COc1cccc(-c2nnc(NC(C)=O)o2)c1	-6	0	2	-1	0	-1	.	.
c1cc(-c2nnc3n2N=C(c2ccc4c(c2)OCO4)CS3)ccn1	.	.	.	1	0	1	.	.
Cc1ccc(S(=O)(=O)NCc2ccc3c(c2)cc(C)n3C)cc1	0	10	2	71*	-1	-7	4	-1
CC1CCN(C(=O)COC(=O)Cc2c[nH]c3ccccc23)CC1	5	1	2	21*	0	2	5	-6
COc1cccc(C2c3c(ncn(-c4ccccc4)c3=N)Oc3ccc4ccccc4c32)c1OC (stereo not drawn)	.	.	.	-8	.	3	.	.
CC1CCN(S(=O)(=O)c2ccc(C(=O)Nc3nnc(C4CC4)o3)cc2)CC1	-6	13	0	21*	0	2	-3	-4

Bioassay records as filed in PubChem BioAssay.
